Assay results: article PMC6448596 (Cell reports, 2019)

Assays:
[1] = test system: WDR5; experiment: Surface plasmon resonance direct affinity measurement; assay type: binding, Human
Procedure, shortened: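 Enhanced SPR (eSPR) was run externally using purified WDR5 supplied by the authors. Test compounds were prepared as 30 mM DMSO stock solutions.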

[2] = molecular target: MLL1 complex (Homo sapiens, UniProt P61964); experiment: MLL1 HMT assay; assay type: biochemical
[3] = test system: HEL cells; experiment: Proliferation assay; assay type: cell-based; settings: Homo sapiens, 72 h
Procedure, shortened: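 CellTiter-Glo, 5,000 cells/well. Cells received 0.1% DMSO or at least five two-fold dilutions of test compound (top 50 μM, final DMSO 0.1%), in triplicate wells and ≥2 biological replicates, for 72 h at 37°C. Reagent was added after equilibration to RT, with 30 min dark incubation before luminescence. Signals were normalized to DMSO wells and GI50 obtained by curve fitting. Curve error bars are SEM.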

[4] = test system: MA93 FLT3-ITD cells; experiment: Proliferation assay; assay type: cell-based; settings: Homo sapiens, 72 h
Procedure, shortened: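 CellTiter-Glo at 2,000 cells/well. MA93 Ras and MA93 FLT3/ITD were maintained in IMDM/20% FBS. Parental MA93 received IMDM/20% FBS plus 10 ng/mL human SCF, TPO, FLT3L, IL3 and IL6. Dosing used ≥5 two-fold dilutions from 50 μM top, 0.1% DMSO final, in triplicate wells with ≥2 biological replicates. Plates ran 72 h at 37°C, followed by 30 min reagent incubation at RT in the dark. GI50 came from DMSO-normalized luminescence.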

[5] = test system: RN2 cells; experiment: Proliferation assay; assay type: cell-based, murine; settings: Mus musculus, 72 h
Procedure, shortened: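 Murine RN2 cells were seeded at 2,500/well and exposed to ≥5 two-fold dilutions (top 50 μM, 0.1% DMSO final) in triplicate wells, with ≥2 biological replicates, for 72 h. MTS reagent was added for 1.25 h at 37°C and absorbance read at 490 nm. Values were normalized to DMSO wells and GI50 fitted. Error bars are SEM.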

[6] = test system: MV4:11 cells expressing shRNAs against p53; experiment: Proliferation assay in MV4:11 cells expressing p53 or scrambled shRNAs; assay type: cell-based; settings: Homo sapiens, MV4-11, 72 h, MV4:11 expressing p53 shRNA_941, 3-day treatment
Procedure, shortened: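 Proliferation was measured in MV4:11 cells carrying scrambled, p53 sh_427 or p53 sh_941 shRNA. Cells received 3-day test compound treatment in a dose–response series, with GI50 derived from the curves.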

[7] = test system: MV4:11 cells; experiment: Cell cycle analysis; assay type: cell-based, human; settings: 2 μM, up to 6 days
Procedure, shortened: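 1 million cells were fixed dropwise in ice-cold 70% ethanol (≥2 h, […]) and stained with PI (10 μg/mL) plus RNase for 20 min at RT in the dark. Flow: ≥10,000 events, doublets excluded. Three biological replicates, SEM.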

[8] = test system: MV4:11 cells; experiment: Induction of apoptosis; assay type: cell-based, human; settings: 2 μM, up to 6 days
Procedure, shortened: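 MV4:11 cells were exposed 0–6 days to 2 μM test compound, negative control or 0.1% DMSO, with medium and compound refreshed on day 3. Camptothecin (2 μM, 4 h) served as positive control. 5 × 10^5 cells were stained with Alexa Fluor488–annexin V for 15 min, then propidium iodide for 10 min. Flow cytometry recorded ≥10,000 events, with doublet exclusion and quadrants set on unstained cells. Annexin V+/PI− % is from three biological replicates, SEM.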

[9] = test system: p53 and p21 protein levels in Molm13 cells; experiment: p53/p21 induction western blot; assay type: cell-based, human; settings: Molm13, 3 μM, 24 h
Procedure, shortened: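 Treatment lasted 24 h with test compound or its negative control, at 2 μM in MV4:11 and 3 μM in Molm13. Comparators were 2 μM Nutlin-3 or 0.1% DMSO. Four million cells were PBS-washed and lysed 10 min on ice in Kischkel buffer. p53 and p21 were detected by western blot, with histone H3 as loading control.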

[10] = test system: gene expression in MV4:11 cells; experiment: RNA-Seq; assay type: cell-based, human; settings: overlap of RNA-seq and WDR5 ChIP-seq, MV4:11
[11] = test system: gamma-H2AX in MV4:11 cells; experiment: gamma-H2AX immunofluorescence, DNA damage; assay type: cell-based, human; settings: MV4:11, 4 µM
Procedure, shortened: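 Cells were cytospun onto slides (100,000 cells, 800 rpm, 3 min) and immunostained for γ-H2AX. Mean nuclear γ-H2AX signal was quantified and compared with DMSO by one-way ANOVA with Dunnett's test.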

[12] = test system: p53 turnover in MV4:11 cells; experiment: Cycloheximide; assay type: cell-based, human; settings: MV4:11, 2 μM, 24 h before CHX
Procedure, shortened: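 Before the cycloheximide chase, MV4:11 cells were pretreated 24 h with 2 μM test compound, 2 μM Nutlin-3 as comparator, or DMSO only. p53 was then followed by immunoblot.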

[13] = test system: TP53 mRNA on polysomes in MV4:11 cells; experiment: Polysome fractionation with RT-qPCR; assay type: cell-based, human; settings: MV4:11, 5 μM, 24 h
Procedure, shortened: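 15 × 10^6 MV4:11 cells were treated 24 h with 5 μM test compound or DMSO and lysed 10 min on ice. Target mRNAs in monosomal and polysomal fractions were measured by RT-qPCR and normalized to GAPDH. Values were expressed as percent of total RNA, relative to DMSO.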

window of selectivity for MLL1 over other MLL/SET complexes [2]: ≥ 250 fold
IC50 ([2]; MLL1 HMT IC50, H3 peptide as substrate): ~0.02 µM
GI50 [6]: 15 µM
Structure (SMILES): Cc1nc(F)ccc1-c1cc(Cn2ccn(C)c2=N)cc(C(=O)NCc2ccc(Cl)c(Cl)c2)c1 [Compound C6, N-(3,4-Dichlorobenzyl)-3-(6-fluoro-2-methylpyridin-3-yl)-5-((2-imino-3-methyl-2,3-dihydro-1H-imidazol-1-yl)methyl)benzamide]
SPR affinity for WDR5 relative to values calculated by TR-FRET [1]: ≤ 2 fold
specificity of HMT inhibition among all MLL/SET complexes [2]: specific for MLL1, with little activity against other MLL/SET family members
GI50 [3]: > 50 µM
GI50 [4]: 2.47 ± 0.137 µM
GI50 [5]: 11.2 ± 1.48 µM
cell-cycle distribution, sub-G1 DNA content [7]: time-dependent increase in cells with a sub-G1 DNA content
annexin V staining, apoptotic cells [8]: appearance of apoptotic cells
p53 and p21 protein induction [9]: p53 and p21 are also induced
number of WDR5-bound genes induced [10]: 1
number of WDR5-bound genes repressed [10]: 59
DNA damage response, accumulation of γ-H2AX foci [11]: does not induce a robust DNA damage response
p53 turnover in CHX chase [12]: no detectable effects on p53 turnover
polysome-associated mRNAs [13]: promoted an accumulation of polysome-associated mRNAs for TP53
